Results reported in ChEMBL document CHEMBL1641423, “Novel gratisin derivatives with high antimicrobial activity and low hemolytic activity” (Bioorg Med Chem Lett, 2011).
Values after ≈ are worked out from the molar mass of the structure shown. Where a SMILES comes first, the peptide text is derived from it. [ ]: non-standard residue; d: D form. Orn = NCCC[C@H](N)C(=O)O

Experiments:
[1] = Cytotoxicity against human RBC assessed induction of hemolysis at […] after 30 mins microtiter plate reader analysis; type: cell-based; conditions: erythrocyte, 0.5 h
Priestia megaterium = test: Antibacterial activity against Bacillus megaterium ATCC 19213 after overnight incubation by medium dilution method; type: functional
Summary of the method: (§1)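 MIC by medium dilution with an inoculum of 10⁶ organisms per ml. Value is the minimum inhibitory concentration.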

[2] = tested on: Staphylococcus epidermidis; test: Antibacterial activity against Staphylococcus epidermidis NBRC 12993 after overnight incubation by medium dilution method; type: functional; summary of the method: as §1
Bacillus subtilis = test: Antibacterial activity against Bacillus subtilis NBRC 3513 after overnight incubation by medium dilution method; type: functional; summary of the method: as §1
Staphylococcus aureus = test: Antibacterial activity against Staphylococcus aureus NBRC 12732 after overnight incubation by medium dilution method; type: functional; summary of the method: as §1
Pseudomonas aeruginosa = test: Antibacterial activity against Pseudomonas aeruginosa NBRC 3080 after overnight incubation by medium dilution method; type: functional; summary of the method: as §1
Escherichia coli = test: Antibacterial activity against Escherichia coli NBRC l2734 after overnight incubation by medium dilution method; type: functional; summary of the method: as §1

Q: With CC(C)C[C@@H]1NC(=O)[C@H](CCCN)NC(=O)[C@H](C)NC(=O)[C@@H](Cc2ccc(O)cc2)NC(=O)[C@@H]2CCCN2C(=O)[C@@H](Cc2ccccc2)NC(=O)[C@H](CC(C)C)NC(=O)[C@H](CCCN)NC(=O)[C@H](C)NC(=O)[C@@H](Cc2ccc(O)cc2)NC(=O)[C@@H]2CCCN2C(=O)[C@@H](Cc2ccccc2)NC1=O as the compound, how does the Activity [1] read?
A: The Activity was “Non-toxic”.

Q: What about the MIC (Priestia megaterium) of the same compound?
A: The MIC was 12.5 µg/mL (≈ 8.85 µM).

Q: And the MIC [2]?
A: The MIC was 25 µg/mL (≈ 17.7 µM).

Q: What about the MIC (Bacillus subtilis) of the same compound?
A: Its MIC is 12.5 µg/mL (≈ 8.85 µM).

Q: What about the MIC (Staphylococcus aureus) of the same compound?
A: Its MIC is 6.25 µg/mL (≈ 4.43 µM).

Q: What about the MIC (Pseudomonas aeruginosa) of the same compound?
A: The MIC was greater than 100 µg/mL.

Q: What about the MIC (Escherichia coli) of the same compound?
A: Its MIC is greater than 100 µg/mL.

Q: What does the source list for CC(C)C[C@@H]1NC(=O)[C@H](C)NC(=O)[C@H](C(C)C)NC(=O)[C@@H](Cc2ccc(O)cc2)NC(=O)[C@@H]2CCCN2C(=O)[C@@H](Cc2ccccc2)NC(=O)[C@H](CC(C)C)NC(=O)[C@H](C)NC(=O)[C@H](C(C)C)NC(=O)[C@@H](Cc2ccc(O)cc2)NC(=O)[C@@H]2CCCN2C(=O)[C@@H](Cc2ccccc2)NC1=O?
A: Activity [1]: Non-toxic; MIC (Priestia megaterium): > 50 µg/mL; MIC [2]: > 50 µg/mL; MIC (Bacillus subtilis): > 50 µg/mL; MIC (Staphylococcus aureus): > 50 µg/mL; MIC (Pseudomonas aeruginosa): > 50 µg/mL; MIC (Escherichia coli): > 50 µg/mL

Q: Which Activity [1] does the source give for CC(C)[C@@H]1NC(=O)[C@@H](Cc2ccc(O)cc2)NC(=O)[C@@H]2CCCN2C(=O)[C@@H](Cc2ccccc2)NC(=O)[C@H](C)NC(=O)[C@H](CCCN)NC(=O)[C@H](C(C)C)NC(=O)[C@@H](Cc2ccc(O)cc2)NC(=O)[C@@H]2CCCN2C(=O)[C@@H](Cc2ccccc2)NC(=O)[C@H](C)NC(=O)[C@H](CCCN)NC1=O here?
A: Its Activity is “Non-toxic”.

Q: And the MIC (Priestia megaterium)?
A: Its MIC is 100 µg/mL (≈ 72.3 µM).

Q: And the MIC [2]?
A: Its MIC is greater than 100 µg/mL.

Q: What about the MIC (Bacillus subtilis) of the same compound?
A: The MIC was 100 µg/mL (≈ 72.3 µM).

Q: And the MIC (Staphylococcus aureus)?
A: Its MIC is 100 µg/mL (≈ 72.3 µM).

Q: What about the MIC (Pseudomonas aeruginosa) of the same compound?
A: The MIC was greater than 100 µg/mL.

Q: And the MIC (Escherichia coli)?
A: The MIC was greater than 100 µg/mL.

Q: Which Activity [1] does the source give for CC(C)C[C@@H]1NC(=O)[C@H](CCCN)NC(=O)[C@H](C(C)C)NC(=O)[C@@H](Cc2ccc(O)cc2)NC(=O)[C@@H]2CCCN2C(=O)[C@@H](C)NC(=O)[C@H](CC(C)C)NC(=O)[C@H](CCCN)NC(=O)[C@H](C(C)C)NC(=O)[C@@H](Cc2ccc(O)cc2)NC(=O)[C@@H]2CCCN2C(=O)[C@@H](C)NC1=O here?
A: The Activity was “Non-toxic”.

Q: And the MIC (Priestia megaterium)?
A: The MIC was greater than 100 µg/mL.

Q: And the MIC [2]?
A: The MIC was greater than 100 µg/mL.

Q: And the MIC (Bacillus subtilis)?
A: Its MIC is greater than 100 µg/mL.

Q: What about the MIC (Staphylococcus aureus) of the same compound?
A: The MIC was greater than 100 µg/mL.

Q: What about the MIC (Pseudomonas aeruginosa) of the same compound?
A: Its MIC is greater than 100 µg/mL.

Q: What about the MIC (Escherichia coli) of the same compound?
A: The MIC was greater than 100 µg/mL.

Q: Which Activity [1] does the source give for CC(C)C[C@@H]1NC(=O)[C@H](CCCN)NC(=O)[C@H](C(C)C)NC(=O)[C@@H](Cc2ccc(O)cc2)NC(=O)[C@H](C)NC(=O)[C@@H](Cc2ccccc2)NC(=O)[C@H](CC(C)C)NC(=O)[C@H](CCCN)NC(=O)[C@H](C(C)C)NC(=O)[C@@H](Cc2ccc(O)cc2)NC(=O)[C@H](C)NC(=O)[C@@H](Cc2ccccc2)NC1=O here?
A: The Activity was “Non-toxic”.

Q: What about the MIC (Priestia megaterium) of the same compound?
A: The MIC was 25 µg/mL (≈ 17.7 µM).

Q: And the MIC [2]?
A: Its MIC is 50 µg/mL (≈ 35.3 µM).

Q: What about the MIC (Bacillus subtilis) of the same compound?
A: Its MIC is 12.5 µg/mL (≈ 8.83 µM).

Q: And the MIC (Staphylococcus aureus)?
A: The MIC was 12.5 µg/mL (≈ 8.83 µM).

Q: And the MIC (Pseudomonas aeruginosa)?
A: The MIC was greater than 100 µg/mL.

Q: What about the MIC (Escherichia coli) of the same compound?
A: The MIC was greater than 100 µg/mL.

Q: Which results are given for CC(C)C[C@@H]1NC(=O)[C@H](CCCN)NC(=O)[C@H](CCCCN)NC(=O)[C@@H](Cc2ccc(O)cc2)NC(=O)[C@@H]2CCCN2C(=O)[C@@H](Cc2ccccc2)NC(=O)[C@H](CC(C)C)NC(=O)[C@H](CCCN)NC(=O)[C@H](CCCCN)NC(=O)[C@@H](Cc2ccc(O)cc2)NC(=O)[C@@H]2CCCN2C(=O)[C@@H](Cc2ccccc2)NC1=O?
A: Activity [1]: Non-toxic; MIC (Priestia megaterium): > 100 µg/mL; MIC [2]: > 100 µg/mL; MIC (Bacillus subtilis): > 100 µg/mL; MIC (Staphylococcus aureus): > 100 µg/mL; MIC (Pseudomonas aeruginosa): > 100 µg/mL; MIC (Escherichia coli): > 100 µg/mL

Q: For CC(C)C[C@@H]1NC(=O)[C@H](CCCN)NC(=O)[C@H](C(C)C)NC(=O)[C@@H](Cc2ccc(O)cc2)NC(=O)[C@H](CO)NC(=O)[C@@H](Cc2ccccc2)NC(=O)[C@H](CC(C)C)NC(=O)[C@H](CCCN)NC(=O)[C@H](C(C)C)NC(=O)[C@@H](Cc2ccc(O)cc2)NC(=O)[C@H](CO)NC(=O)[C@@H](Cc2ccccc2)NC1=O, which Activity [1] is on record?
A: The Activity was “Non-toxic”.

Q: What about the MIC (Priestia megaterium) of the same compound?
A: The MIC was 50 µg/mL (≈ 34.5 µM).

Q: And the MIC [2]?
A: The MIC was 50 µg/mL (≈ 34.5 µM).

Q: And the MIC (Bacillus subtilis)?
A: Its MIC is 25 µg/mL (≈ 17.3 µM).

Q: What about the MIC (Staphylococcus aureus) of the same compound?
A: The MIC was 12.5 µg/mL (≈ 8.63 µM).

Q: And the MIC (Pseudomonas aeruginosa)?
A: Its MIC is greater than 100 µg/mL.

Q: And the MIC (Escherichia coli)?
A: Its MIC is greater than 100 µg/mL.

Q: Which Activity [1] does the source give for CC(C)C[C@@H]1NC(=O)[C@H](CCCN)NC(=O)[C@H](C(C)C)NC(=O)[C@@H](Cc2ccc(O)cc2)NC(=O)[C@H](CCCCN)NC(=O)[C@@H](Cc2ccccc2)NC(=O)[C@H](CC(C)C)NC(=O)[C@H](CCCN)NC(=O)[C@H](C(C)C)NC(=O)[C@@H](Cc2ccc(O)cc2)NC(=O)[C@H](CCCCN)NC(=O)[C@@H](Cc2ccccc2)NC1=O here?
A: The Activity was “Non-toxic”.

Q: And the MIC (Priestia megaterium)?
A: The MIC was 6.25 µg/mL (≈ 4.09 µM).

Q: And the MIC [2]?
A: Its MIC is 6.25 µg/mL (≈ 4.09 µM).

Q: And the MIC (Bacillus subtilis)?
A: Its MIC is 6.25 µg/mL (≈ 4.09 µM).

Q: And the MIC (Staphylococcus aureus)?
A: The MIC was 6.25 µg/mL (≈ 4.09 µM).

Q: What about the MIC (Pseudomonas aeruginosa) of the same compound?
A: Its MIC is 100 µg/mL (≈ 65.4 µM).

Q: What about the MIC (Escherichia coli) of the same compound?
A: Its MIC is 25 µg/mL (≈ 16.3 µM).

Q: Which results are given for CC(C)C[C@@H]1NC(=O)[C@H](CCCN)NC(=O)[C@H](C(C)C)NC(=O)[C@@H](Cc2ccc(O)cc2)NC(=O)[C@H](CCCNC(=N)N)NC(=O)[C@@H](Cc2ccccc2)NC(=O)[C@H](CC(C)C)NC(=O)[C@H](CCCN)NC(=O)[C@H](C(C)C)NC(=O)[C@@H](Cc2ccc(O)cc2)NC(=O)[C@H](CCCNC(=N)N)NC(=O)[C@@H](Cc2ccccc2)NC1=O?
A: Activity [1]: Non-toxic; MIC (Priestia megaterium): 6.25 µg/mL (≈ 3.94 µM); MIC [2]: 6.25 µg/mL (≈ 3.94 µM); MIC (Bacillus subtilis): 6.25 µg/mL (≈ 3.94 µM); MIC (Staphylococcus aureus): 6.25 µg/mL (≈ 3.94 µM); MIC (Pseudomonas aeruginosa): 50 µg/mL (≈ 31.5 µM); MIC (Escherichia coli): 12.5 µg/mL (≈ 7.88 µM)

Q: Which Activity [1] does the source give for CC(C)C[C@@H]1NC(=O)[C@H](CCCN)NC(=O)[C@H](C(C)C)NC(=O)[C@@H](C)NC(=O)[C@@H]2CCCN2C(=O)[C@@H](Cc2ccccc2)NC(=O)[C@H](CC(C)C)NC(=O)[C@H](CCCN)NC(=O)[C@H](C(C)C)NC(=O)[C@@H](C)NC(=O)[C@@H]2CCCN2C(=O)[C@@H](Cc2ccccc2)NC1=O (cyclo(L[dF]P[dA]V[Orn]L[dF]P[dA]V[Orn])) here?
A: Its Activity is “Non-toxic”.

Q: What about the MIC (Priestia megaterium) of the same compound?
A: Its MIC is 12.5 µg/mL (≈ 9.74 µM).

Q: And the MIC [2]?
A: Its MIC is 25 µg/mL (≈ 19.5 µM).

Q: And the MIC (Bacillus subtilis)?
A: Its MIC is 12.5 µg/mL (≈ 9.74 µM).

Q: And the MIC (Staphylococcus aureus)?
A: Its MIC is 12.5 µg/mL (≈ 9.74 µM).

Q: And the MIC (Pseudomonas aeruginosa)?
A: Its MIC is greater than 100 µg/mL.

Q: And the MIC (Escherichia coli)?
A: Its MIC is greater than 100 µg/mL.

Q: What does the source list for CC(C)C[C@@H]1NC(=O)[C@H](CCCN)NC(=O)[C@H](C(C)C)NC(=O)[C@@H](Cc2ccc(O)cc2)NC(=O)[C@@H]2CCCN2C(=O)[C@@H](Cc2ccccc2)NC(=O)[C@H](CC(C)C)NC(=O)[C@H](CCCN)NC(=O)[C@H](C(C)C)NC(=O)[C@@H](Cc2ccc(O)cc2)NC(=O)[C@@H]2CCCN2C(=O)[C@@H](Cc2ccccc2)NC1=O [GRATISIN]?
A: Activity [1]: Toxic; MIC (Priestia megaterium): 6.25 µg/mL (≈ 4.26 µM); MIC [2]: 12.5 µg/mL (≈ 8.52 µM); MIC (Bacillus subtilis): 6.25 µg/mL (≈ 4.26 µM); MIC (Staphylococcus aureus): 6.25 µg/mL (≈ 4.26 µM); MIC (Pseudomonas aeruginosa): 100 µg/mL (≈ 68.1 µM); MIC (Escherichia coli): 100 µg/mL (≈ 68.1 µM)
